Data from ChEMBL document CHEMBL1149770, “Synthesis and antimicrobial studies of novel dichlorofluorophenyl containing aminotriazolothiadiazines” (2008).
Converted amounts (≈) assume the structure as drawn.

Legend:
Aspergillus flavus [1] = experiment: Antifungal activity against Aspergillus flavus after 48 hrs […]; format: functional
Talaromyces marneffei [2] = experiment: Antifungal activity against Penicillium marneffei after 48 hrs […]; format: functional
Pseudomonas aeruginosa [3] = experiment: Antibacterial activity against Pseudomonas aeruginosa ATCC 27853 after 24 hrs by broth dilution technique; format: functional; settings: ATCC 27853, 24 h
Outline: (§1)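 MIC by broth dilution in nutrient broth with logarithmic serial twofold dilutions of compound. Inoculum approx. 5×10^5 c.f.u actively dividing bacteria. Incubated 24 h at 37 °C, growth monitored visually and spectrophotometrically. MIC taken as the lowest concentration (highest dilution) arresting growth. Ciprofloxacin reference.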

Staphylococcus aureus [4] = experiment: Antibacterial activity against Staphylococcus aureus ATCC 25923 after 24 hrs by broth dilution technique; format: functional; settings: ATCC 25923, 24 h; outline: as §1
Escherichia coli = experiment: Antibacterial activity against Escherichia coli ATCC 25922 after 24 hrs by broth dilution technique; format: functional; settings: ATCC 25922, 24 h; outline: as §1
Klebsiella pneumoniae [5] = experiment: Antibacterial activity against Klebsiella pneumoniae after 24 hrs by broth dilution technique; format: functional; outline: as §1
[6] = system: Trichophyton mentagrophytes; experiment: Antifungal activity against Trichophyton mentagrophytes after 48 hrs […]; format: functional
Candida albicans [7] = experiment: Antifungal activity against Candida albicans after 48 hrs […]; format: functional
Aspergillus fumigatus [8] = experiment: Antifungal activity against Aspergillus fumigatus after 48 hrs […]; format: functional
Talaromyces marneffei [9] = experiment: Antifungal activity against Penicillium marneffei assessed as inhibition zone diameter […] by agar dilution method; format: functional
Outline: (§2)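 Compounds in DMSO placed in punched wells on Sabouraud agar (peptone, glucose, agar, pH 5.7) lawned with saline spore suspension. Plates pre-dried 1 h at 37 °C. Controls in triplicate, incubation at 37 °C for 3-4 days, then inhibition zone diameter read in mm. Amphotericin B reference.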

Klebsiella pneumoniae [10] = experiment: Antibacterial activity against Klebsiella pneumoniae assessed as inhibition zone diameter after 24 hrs […]; format: functional
Outline: (§3)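 Disc diffusion on nutrient agar. Inoculum 1-2 × 10^7 c.f.u/ml (0.5 McFarland) spread over the plate surface. Sterile 6.25 mm filter-paper discs soaked in a known concentration of compound. Solvent and growth controls included. Plates incubated inverted 24 h at 37 °C, then inhibition zone diameter measured in mm. Ciprofloxacin reference.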

Aspergillus fumigatus [11] = experiment: Antifungal activity against Aspergillus fumigatus assessed as inhibition zone diameter […] by agar dilution method; format: functional; outline: as §2
[12] = system: Trichophyton mentagrophytes; experiment: Antifungal activity against Trichophyton mentagrophytes assessed as inhibition zone diameter […] by agar dilution method; format: functional; outline: as §2
Pseudomonas aeruginosa [13] = experiment: Antibacterial activity against Pseudomonas aeruginosa ATCC 27853 assessed as inhibition zone diameter after 24 hrs […]; format: functional; outline: as §3
Candida albicans [14] = experiment: Antifungal activity against Candida albicans assessed as inhibition zone diameter […] by agar dilution method; format: functional; outline: as §2
Streptococcus pyogenes [15] = experiment: Antibacterial activity against Streptococcus pyogenes assessed as inhibition zone diameter after 24 hrs by disc diffusion method
Streptococcus pyogenes [16] = experiment: Antibacterial activity against Streptococcus pyogenes after 24 hrs by broth dilution technique; format: functional; outline: as §1
Staphylococcus aureus [17] = experiment: Antibacterial activity against Staphylococcus aureus ATCC 25923 assessed as inhibition zone diameter after 24 hrs […]; format: functional; outline: as §3
Aspergillus flavus [18] = experiment: Antifungal activity against Aspergillus flavus assessed as inhibition zone diameter […] by agar dilution method; format: functional; outline: as §2

Structure (SMILES) | MIC (Aspergillus flavus [1]) [µg/mL] | MIC (Talaromyces marneffei [2]) [µg/mL] | MIC (Pseudomonas aeruginosa [3]) [µg/mL] | MIC (Staphylococcus aureus [4]) [µg/mL] | MIC (Escherichia coli) [µg/mL] | MIC (Klebsiella pneumoniae [5]) [µg/mL] | MIC [6] [µg/mL] | MIC (Candida albicans [7]) [µg/mL] | MIC (Aspergillus fumigatus [8]) [µg/mL] | MIC (Streptococcus pyogenes [16]) [µg/mL] | inhibition zone (IZ) (Talaromyces marneffei [9]) [mm] | inhibition zone (IZ) (Klebsiella pneumoniae [10]) [mm] | inhibition zone (IZ) (Aspergillus fumigatus [11]) [mm] | inhibition zone (IZ) [12] [mm] | inhibition zone (IZ) (Pseudomonas aeruginosa [13]) [mm] | inhibition zone (IZ) (Candida albicans [14]) [mm] | inhibition zone (IZ) (Streptococcus pyogenes [15]) [mm] | inhibition zone (IZ) (Staphylococcus aureus [17]) [mm] | inhibition zone (IZ) (Aspergillus flavus [18]) [mm]
Fc1cc(-c2nnc3n2N=C(Nc2c(Cl)cccc2Cl)CS3)c(Cl)cc1Cl | > 100 | 25 (≈ 54 µM) | > 100 | > 100 | 25 (≈ 54 µM) | > 100 | 12.5 (≈ 27 µM) | 6.25 (≈ 13.5 µM) | 25 (≈ 54 µM) | 12.5 (≈ 27 µM) | 10 |  | 10 | 12 |  | 18 | 15 |  | 
Cc1cccc(NC2=Nn3c(nnc3-c3cc(F)c(Cl)cc3Cl)SC2)c1C | > 100 | 6.25 (≈ 14.8 µM) | 25 (≈ 59.2 µM) | 6.25 (≈ 14.8 µM) | 12.5 (≈ 29.6 µM) | 6.25 (≈ 14.8 µM) | > 100 | 25 (≈ 59.2 µM) | 12.5 (≈ 29.6 µM) | 25 (≈ 59.2 µM) | 18 | 19 | 16 |  | 12 | 10 | 10 | 25 | 
Nn1c(SCC(=O)Nc2ccc(Cl)cc2Cl)nnc1-c1cc(F)c(Cl)cc1Cl | > 100 | > 100 | > 100 | > 100 | > 100 | > 100 | > 100 | > 100 | > 100 |  |  |  |  |  |  |  |  |  | 
Cc1cc(C)c(NC2=Nn3c(nnc3-c3cc(F)c(Cl)cc3Cl)SC2)c(C)c1 | > 100 | 12.5 (≈ 28.6 µM) | 25 (≈ 57.3 µM) | 6.25 (≈ 14.3 µM) | 12.5 (≈ 28.6 µM) | 25 (≈ 57.3 µM) | 12.5 (≈ 28.6 µM) | 12.5 (≈ 28.6 µM) | > 100 | 12.5 (≈ 28.6 µM) | 11 | 8 |  | 14 | 16 | 13 | 15 | 23 | 
COc1ccc(NC(=O)CSc2nnc(-c3cc(F)c(Cl)cc3Cl)n2N)cc1 | > 100 | > 100 | 6.25 (≈ 14.1 µM) | 6.25 (≈ 14.1 µM) | 6.25 (≈ 14.1 µM) | 6.25 (≈ 14.1 µM) | > 100 | > 100 | > 100 | 6.25 (≈ 14.1 µM) |  | 21 |  |  | 32 |  | 23 | 24 | 
Fc1ccc(NC2=Nn3c(nnc3-c3cc(F)c(Cl)cc3Cl)SC2)cc1 | > 100 | 6.25 (≈ 15.2 µM) | 12.5 (≈ 30.3 µM) | 12.5 (≈ 30.3 µM) | 6.25 (≈ 15.2 µM) | 12.5 (≈ 30.3 µM) | 6.25 (≈ 15.2 µM) | 12.5 (≈ 30.3 µM) | 25 (≈ 60.6 µM) | 6.25 (≈ 15.2 µM) | 19 | 16 | 6 | 18 | 24 | 14 | 22 | 15 | 
Fc1ccc(NC2=Nn3c(nnc3-c3cc(F)c(Cl)cc3Cl)SC2)cc1Cl | > 100 | 12.5 (≈ 28 µM) | 12.5 (≈ 28 µM) | > 100 | 6.25 (≈ 14 µM) | 12.5 (≈ 28 µM) | 25 (≈ 56 µM) | > 100 | > 100 | 6.25 (≈ 14 µM) | 16 | 11 |  | 10 | 20 |  | 18 |  | 
C[C@@H]1[C@H](O)[C@@H](C)/C=C/C=C/C=C/C=C/C=C/C=C/C=C/[C@H](O[C@@H]2O[C@H](C)[C@@H](O)[C@H](N)[C@@H]2O)C[C@@H]2O[C@](O)(C[C@@H](O)C[C@@H](O)[C@H](O)CC[C@@H](O)C[C@@H](O)CC(=O)O[C@H]1C)C[C@H](O)[C@H]2C(=O)O [AMPHOTERICIN B] | 6.25 (≈ 6.76 µM) | 6.25 (≈ 6.76 µM) |  |  |  |  | 6.25 (≈ 6.76 µM) | 6.25 (≈ 6.76 µM) | 6.25 (≈ 6.76 µM) |  | 23 |  | 22 | 19 |  | 20 |  |  | 25
O=C(O)c1cn(C2CC2)c2cc(N3CCNCC3)c(F)cc2c1=O [CIPROFLOXACIN] |  |  |  |  |  | 6.25 (≈ 18.9 µM) |  |  |  | 6.25 (≈ 18.9 µM) |  | 22 |  |  | 33 |  | 25 | 25 | 

Now from value to molecule, other results behind:

MIC (Aspergillus flavus [1]) [µg/mL] | MIC (Talaromyces marneffei [2]) [µg/mL] | MIC (Pseudomonas aeruginosa [3]) [µg/mL] | MIC (Staphylococcus aureus [4]) [µg/mL] | MIC (Escherichia coli) [µg/mL] | MIC (Klebsiella pneumoniae [5]) [µg/mL] | MIC [6] [µg/mL] | MIC (Candida albicans [7]) [µg/mL] | MIC (Aspergillus fumigatus [8]) [µg/mL] | MIC (Streptococcus pyogenes [16]) [µg/mL] | Structure (SMILES) | inhibition zone (IZ) (Talaromyces marneffei [9]) [mm] | inhibition zone (IZ) (Klebsiella pneumoniae [10]) [mm] | inhibition zone (IZ) (Aspergillus fumigatus [11]) [mm] | inhibition zone (IZ) [12] [mm] | inhibition zone (IZ) (Pseudomonas aeruginosa [13]) [mm] | inhibition zone (IZ) (Candida albicans [14]) [mm] | inhibition zone (IZ) (Streptococcus pyogenes [15]) [mm] | inhibition zone (IZ) (Staphylococcus aureus [17]) [mm] | inhibition zone (IZ) (Aspergillus flavus [18]) [mm]
> 100 | > 100 | > 100 | > 100 | > 100 | > 100 | > 100 | > 100 | > 100 |  | CCOc1ccc(NC(=O)CSc2nnc(-c3cc(F)c(Cl)cc3Cl)n2N)cc1 |  |  |  |  |  |  |  |  | 
> 100 | > 100 | > 100 | > 100 | > 100 | > 100 | > 100 | > 100 | > 100 |  | Nn1c(SCC(=O)Nc2cccc(Cl)c2Cl)nnc1-c1cc(F)c(Cl)cc1Cl |  |  |  |  |  |  |  |  | 
> 100 | > 100 | > 100 | > 100 | > 100 | > 100 | > 100 | > 100 | > 100 |  | Cc1cccc(C)c1NC(=O)CSc1nnc(-c2cc(F)c(Cl)cc2Cl)n1N |  |  |  |  |  |  |  |  | 
> 100 | 12.5 (≈ 27 µM) | 12.5 (≈ 27 µM) | > 100 | 12.5 (≈ 27 µM) | 12.5 (≈ 27 µM) | 25 (≈ 54 µM) | > 100 | 12.5 (≈ 27 µM) |  | Fc1cc(-c2nnc3n2N=C(Nc2cccc(Cl)c2Cl)CS3)c(Cl)cc1Cl | 12 | 14 | 11 | 8 | 17 |  |  |  | 
6.25 (≈ 13.8 µM) | 12.5 (≈ 27.5 µM) | > 100 | > 100 | > 100 | > 100 | 6.25 (≈ 13.8 µM) | 12.5 (≈ 27.5 µM) | 12.5 (≈ 27.5 µM) |  | Cc1cc(C)c(NC(=O)CSc2nnc(-c3cc(F)c(Cl)cc3Cl)n2N)c(C)c1 | 13 |  | 15 | 17 |  | 11 |  |  | 23
6.25 (≈ 14.7 µM) | > 100 | 25 (≈ 58.9 µM) | 6.25 (≈ 14.7 µM) | > 100 | 12.5 (≈ 29.5 µM) | 12.5 (≈ 29.5 µM) | 6.25 (≈ 14.7 µM) | 12.5 (≈ 29.5 µM) | 12.5 (≈ 29.5 µM) | COc1ccc(NC2=Nn3c(nnc3-c3cc(F)c(Cl)cc3Cl)SC2)cc1 |  | 12 | 12 | 13 | 15 | 19 | 16 | 22 | 18
12.5 (≈ 29.6 µM) | > 100 | 12.5 (≈ 29.6 µM) | > 100 | 12.5 (≈ 29.6 µM) | 12.5 (≈ 29.6 µM) | 12.5 (≈ 29.6 µM) | 25 (≈ 59.2 µM) | 25 (≈ 59.2 µM) | 12.5 (≈ 29.6 µM) | Cc1ccc(NC2=Nn3c(nnc3-c3cc(F)c(Cl)cc3Cl)SC2)c(C)c1 |  | 14 | 9 | 12 | 18 | 8 | 11 |  | 15
25 (≈ 57 µM) | 12.5 (≈ 28.5 µM) | 25 (≈ 57 µM) | 6.25 (≈ 14.3 µM) | > 100 | 12.5 (≈ 28.5 µM) | > 100 | 12.5 (≈ 28.5 µM) | 12.5 (≈ 28.5 µM) |  | CCOc1ccc(NC2=Nn3c(nnc3-c3cc(F)c(Cl)cc3Cl)SC2)cc1 | 17 | 12 | 15 |  | 15 | 12 |  | 20 | 10
25 (≈ 54 µM) | 12.5 (≈ 27 µM) | > 100 | > 100 | 12.5 (≈ 27 µM) | 12.5 (≈ 27 µM) | 12.5 (≈ 27 µM) | 12.5 (≈ 27 µM) | 6.25 (≈ 13.5 µM) |  | Fc1cc(-c2nnc3n2N=C(Nc2ccc(Cl)cc2Cl)CS3)c(Cl)cc1Cl | 12 | 17 | 19 | 11 |  | 15 |  |  | 8
